ChEMBL document CHEMBL3272112, “Cycloalkanones. 8. Hypocholesterolemic activity of long-chain ketones related to pentadecanone” (J Med Chem, 1976)

How the values were obtained:
Rattus norvegicus [1] = organism: Rattus norvegicus; experiment: Disruption of rat liver cell membrane assessed as unlysed cells at 10 mg per gram of tissue measured at 1 hr (reference value: 90 +/- 4%); type: functional
Summary of the method: (§1)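 Rat liver 10% homogenate in 0.25 M sucrose + 0.001 M EDTA, pH 7.2, incubated at 37°C with Hanke's buffer pH 7.2 and drug suspended in 1% CMC (dose as mg drug per g wet liver); turbidity read as absorbance at 660 nm over 0–4 hr, falling absorbance taken as lysis; expressed as % unlysed cells; vehicle 1% CMC control.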

Rattus norvegicus [2] = experiment: Effect on serum triglyceride level in Sprague-Dawley rat at 20 mg/kg/day measured on day 14 (reference value: 100 +/- 21%); type: functional
Rattus norvegicus [3] = experiment: Hypocholesterolemic activity in Sprague-Dawley rat assessed as serum cholesterol level at 50 mg/kg/day, po administered via intubation measured on day 4 by Liebermann-Burchard method relative to control; type: functional
Summary of the method: (§2)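 Male Sprague-Dawley rats given compound homogenized in 1% CMC once daily at 11:00 a.m. by oral intubation needle (0.2 cc), doses calculated on weekly body weights; tail-vein blood drawn 24 h after last dose; nonhemolyzed serum (30 μ) assayed by modified Liebermann-Burchard method; N = 8; % of control, mean ± SD; Student's t test.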

Rattus norvegicus [4] = experiment: Hypocholesterolemic activity in Sprague-Dawley rat assessed as serum cholesterol level at 10 mg/kg/day, po administered via intubation measured on day 10 by Liebermann-Burchard method relative to control; type: functional; summary of the method: as §2
Rattus norvegicus [5] = experiment: Uterotrophic activity in ovariectomized weaned Sprague-Dawley rat assessed as uterine weight at 10 mg/kg/day measured after 3 days (reference value: 100 +/- 15%); type: ADME, organism-based, Uterus; settings: in vivo, 72 h
Summary of the method: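 Weaned rats were ovariectomized and left untreated for 3 days. They were then dosed for 3 days with 17-ethinylestradiol 10 µg/kg/day or test compound 10 mg/kg/day, with 1% CMC as the vehicle control. Rats were then killed and the uterus removed, trimmed and weighed. Results are % of control uterine weight, mean ± SD; N = 7; Student's t test.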

Rattus norvegicus [6] = organism: Rattus norvegicus; experiment: Disruption of rat liver cell membrane assessed as unlysed cells at 25 mg per gram of tissue measured at 1 hr (reference value: 90 +/- 4%); type: functional; summary of the method: as §1
Rattus norvegicus [7] = experiment: Toxicity in Sprague-Dawley rat assessed as food intake at 5 mg/kg/day measured after 2 weeks (reference value: 24.8 +/- 1.1 g/day); type: organism-based; settings: in vivo, 336 h
Rattus norvegicus [8] = organism: Rattus norvegicus; experiment: Disruption of rat liver cell membrane assessed as unlysed cells at 10 mg per gram of tissue measured at 15 mins (reference value: 91 +/- 6%); type: functional; summary of the method: as §1
Rattus norvegicus [9] = experiment: Toxicity in Sprague-Dawley rat assessed as increase in body weight at 50 mg/kg/day administered for 16 days measured on day 16 post last dose (reference value: 195 +/- 16%); type: organism-based; settings: in vivo, 384 h
Rattus norvegicus [10] = experiment: Toxicity in Sprague-Dawley rat assessed as atrophy of vesicular gland at 10 mg/kg/day administered for 16 days measured on day 16 post last dose; type: organism-based; settings: in vivo, 384 h
Rattus norvegicus [11] = experiment: Toxicity in Sprague-Dawley rat assessed as increase in epididymis and vas deferens weight at 10 mg/kg/day administered for 16 days measured on day 16 post last dose relative to total body weight (reference value: 0.22 +/- 0.04%); type: organism-based; settings: in vivo, 384 h
Rattus norvegicus [12] = experiment: Toxicity in Sprague-Dawley rat assessed as effect on RNA level in liver at 10 mg/kg/day measured after 16 days (reference value: 100 +/- 6%); type: organism-based; settings: in vivo, 384 h
Rattus norvegicus [13] = organism: Rattus norvegicus; experiment: Disruption of rat liver lysosomal membrane assessed as free acid phosphatase activity at 25 mg per gram of tissue measured after 1 hr (reference value: 100 +/- 16%); type: functional, tissue-based
Summary of the method: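 10% rat liver homogenate incubated with Hanke's buffer pH 7.2 and drug suspension in 1% CMC in a shaker at 37°C; aliquot removed after 1 hr and percent free (unbound) acid phosphatase activity determined as an index of lysosomal membrane rupture.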

Rattus norvegicus [14] = experiment: Toxicity in Sprague-Dawley rat assessed as atrophy of vas deferens at 10 mg/kg/day administered for 16 days measured on day 16 post last dose; type: organism-based; settings: in vivo, 384 h
Rattus norvegicus [15] = experiment: Toxicity in Sprague-Dawley rat assessed as estrogenic activity at 10 mg/kg/day; type: organism-based; settings: in vivo
Summary of the method: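 Weaned rats ovariectomized, left 3 days, then given 10 mg/kg/day test compound (or 10 μg/kg/day 17-ethinylestradiol as reference) for 3 days; killed, uterus removed, trimmed and weighed; expressed as % uterine weight of 1% CMC control, mean ± SD; Student's t test.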

Rattus norvegicus [16] = experiment: Toxicity in Sprague-Dawley rat assessed as increase in body weight at 10 mg/kg/day measured on day 16 (reference value: 195 +/- 16%); type: organism-based; settings: in vivo
Rattus norvegicus [17] = organism: Rattus norvegicus; experiment: Disruption of rat liver cell membrane assessed as unlysed cells at 25 mg per gram of tissue measured at 30 mins (reference value: 93 +/- 7%); type: functional; summary of the method: as §1
Rattus norvegicus [18] = experiment: Hypocholesterolemic activity in Sprague-Dawley rat assessed as serum cholesterol level at 1 mg/kg/day, po administered via intubation measured on day 10 by Liebermann-Burchard method relative to control; type: functional; summary of the method: as §2
Rattus norvegicus [19] = experiment: Hypocholesterolemic activity in Sprague-Dawley rat assessed as serum cholesterol level at 20 mg/kg/day, po administered via intubation measured on day 4 by Liebermann-Burchard method relative to control; type: functional; summary of the method: as §2
Rattus norvegicus [20] = experiment: Toxicity in Sprague-Dawley rat assessed as increase in vesicular gland weight at 10 mg/kg/day administered for 16 days measured on day 16 post last dose relative to total body weight (reference value: 0.118 +/- 0.062%); type: organism-based; settings: in vivo, 384 h
Rattus norvegicus [21] = experiment: Toxicity in Sprague-Dawley rat assessed as atrophy of testis at 10 mg/kg/day administered for 16 days measured on day 16 post last dose; type: organism-based; settings: in vivo, 384 h
Rattus norvegicus [22] = experiment: Toxicity in Sprague-Dawley rat assessed as increase in body weight at 20 mg/kg/day administered for 16 days measured on day 16 post last dose (reference value: 195 +/- 16%); type: organism-based; settings: in vivo, 384 h
Rattus norvegicus [23] = experiment: Toxicity in Sprague-Dawley rat assessed as atrophy of epididymis at 10 mg/kg/day administered for 16 days measured on day 16 post last dose; type: organism-based; settings: in vivo, 384 h
Rattus norvegicus [24] = organism: Rattus norvegicus; experiment: Disruption of rat liver cell membrane assessed as unlysed cells at 5 mg per gram of tissue measured at 15 mins (reference value: 91 +/- 6%); type: functional; summary of the method: as §1
Rattus norvegicus [25] = experiment: Toxicity in Sprague-Dawley rat assessed as change in kidney weight at 10 mg/kg/day administered for 16 days measured on day 16 post last dose relative to total body weight (reference value: 0.91 +/- 0.10%); type: organism-based; settings: in vivo, 384 h
Rattus norvegicus [26] = organism: Rattus norvegicus; experiment: Disruption of rat liver cell membrane assessed as unlysed cells at 10 mg per gram of tissue measured at 30 mins (reference value: 93 +/- 7%); type: functional; summary of the method: as §1
Rattus norvegicus [27] = organism: Rattus norvegicus; experiment: Disruption of rat liver cell membrane assessed as unlysed cells at 10 mg per gram of tissue measured at 4 hrs (reference value: 17 +/- 4%); type: functional; summary of the method: as §1
Rattus norvegicus [28] = organism: Rattus norvegicus; experiment: Disruption of rat liver cell membrane assessed as unlysed cells at 5 mg per gram of tissue measured at 2 hrs (reference value: 77 +/- 8%); type: functional; summary of the method: as §1
Rattus norvegicus [29] = experiment: Hypocholesterolemic activity in Sprague-Dawley rat assessed as serum cholesterol level at 5 mg/kg/day, po administered via intubation measured on day 16 by Liebermann-Burchard method relative to control; type: functional; summary of the method: as §2
Rattus norvegicus [30] = experiment: Toxicity in Sprague-Dawley rat assessed as increase in testes weight at 10 mg/kg/day administered for 16 days measured on day 16 post last dose relative to total body weight (reference value: 1.09 +/- 0.01%); type: organism-based, Testis; settings: in vivo, 384 h

With CCCCCCCCCCCCCCC(C)=O the Activity (Rattus norvegicus [1]) was 92%, the Activity (Rattus norvegicus [2]) was 101% and the Activity (Rattus norvegicus [3]) was 75%. The Activity (Rattus norvegicus [4]) was 72%, the Activity (Rattus norvegicus [5]) was 64% and the Activity (Rattus norvegicus [6]) was 92%. It also gave an Activity (Rattus norvegicus [7]) of 26.3 g/day, an Activity (Rattus norvegicus [8]) of 96% and an Activity (Rattus norvegicus [9]) of 226%. For the same compound, the Activity (Rattus norvegicus [10]) was “Non-toxic”, the Activity (Rattus norvegicus [11]) was 0.24% and the Activity (Rattus norvegicus [12]) was 111%. The Activity (Rattus norvegicus [13]) was 116%, the Activity (Rattus norvegicus [14]) was “Non-toxic” and the Activity (Rattus norvegicus [15]) was “Non-toxic”. For the same compound, the Activity (Rattus norvegicus [16]) was 228%, the Activity (Rattus norvegicus [17]) was 96% and the Activity (Rattus norvegicus [18]) was 80%. The Activity (Rattus norvegicus [19]) was 74%, the Activity (Rattus norvegicus [20]) was 0.121% and the Activity (Rattus norvegicus [21]) was “Non-toxic”. For the same compound, the Activity (Rattus norvegicus [22]) was 225%, the Activity (Rattus norvegicus [23]) was “Non-toxic” and the Activity (Rattus norvegicus [24]) was 95%. The Activity (Rattus norvegicus [25]) was 0.86%, the Activity (Rattus norvegicus [26]) was 95% and the Activity (Rattus norvegicus [27]) was 19%. The Activity (Rattus norvegicus [28]) was 83%, the Activity (Rattus norvegicus [29]) was 67% and the Activity (Rattus norvegicus [30]) was 1.13%.
